According to ChEMBL document CHEMBL4834436, “Discovery of the S1P2 Antagonist GLPG2938 (1-[2-Ethoxy-6-(trifluoromethyl)-4-pyridyl]-3-[[5-methyl-6-[1-methyl-3-(trifluoromethyl)pyrazol-4-yl]pyridazin-3-yl]methyl]urea), a Preclinical Candidate for the Treatment of Idiopathic Pulmonary Fibrosis” (J Med Chem, 2021):

Key:
[1] = molecular target: T1, Sphingosine 1-phosphate receptor 2 (Homo sapiens, UniProt O95136); assay: Antagonist activity at human S1P2 receptor expressed in CHO cells assessed as EC80 S1P-induced calcium flux measured for 3 mins by fluorescence assay; format: functional, cell-based
T1 sequence (O95136 whole entry): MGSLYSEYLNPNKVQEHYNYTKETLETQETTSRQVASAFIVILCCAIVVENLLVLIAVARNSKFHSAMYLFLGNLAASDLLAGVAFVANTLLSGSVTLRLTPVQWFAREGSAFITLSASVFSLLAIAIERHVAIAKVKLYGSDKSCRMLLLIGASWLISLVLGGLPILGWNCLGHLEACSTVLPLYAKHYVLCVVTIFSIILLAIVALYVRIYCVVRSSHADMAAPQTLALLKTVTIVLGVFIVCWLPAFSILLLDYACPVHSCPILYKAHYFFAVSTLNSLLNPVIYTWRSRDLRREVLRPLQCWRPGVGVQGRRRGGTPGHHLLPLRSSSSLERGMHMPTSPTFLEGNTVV
Method in brief: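 Same dye-loaded, starved human S1P2-CHO cells; after agonist readout, 15 min at 37 °C, then stimulated with S1P at EC80, fluorescence read 3 min. Max/baseline ratio normalized to vehicle and S1P EC80. 10-point 1/3 dilutions from 20 μM final; IC50 derived; geometric mean of ≥2 runs.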

[2] = molecular target: T1, Sphingosine 1-phosphate receptor 2; assay: Agonist activity at human S1P2 receptor expressed in CHO cells assessed as calcium flux measured for 3 mins by fluorescence assay; format: functional, cell-based; conditions: read-out: IC50 (the source's name)
Method in brief: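 CHO cells stably overexpressing human S1P2, seeded overnight at 37 °C/5% CO2, washed and starved 1 h in F-12 with 0.1% fatty-acid-free BSA, loaded with Fluo 8 dye with 5 mM probenecid. Compound added, fluorescence read 3 min; max/baseline ratio normalized to vehicle and S1P EC100. 10-point 1/3 dilutions from 23.3 μM final; EC50 derived; geometric mean of ≥2 runs.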

[3] = molecular target: T1, Sphingosine 1-phosphate receptor 2; assay: Antagonist activity at recombinant human S1P2 receptor expressed in CHO cells assessed as EC80 S1P-induced activation incubated for 4 hrs in presence of [35S]GTPgammaS by Topcount reader; format: functional, cell-based
Method in brief: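 Membranes from stable lines overexpressing recombinant human S1P2, preincubated with PVT-WGA SPA beads, mixed with compound serial dilutions, [35S]GTPγS and S1P at EC80. Incubated 4 h at room temperature, centrifuged, scintillation counted. Antagonist mode; IC50 as geometric mean of ≥2 runs.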

[4] = Intrinsic clearance unbound in mouse liver microsomes at 1 uM […] by LC-MS/MS analysis; format: ADME, Microsome
[5] = Intrinsic clearance unbound in human liver microsomes at 1 uM […] by LC-MS/MS analysis; format: ADME, Microsome
[6] = molecular target: T1, Sphingosine 1-phosphate receptor 2; assay: Antagonist activity at recombinant human S1P2 receptor in HFL1 cells assessed as inhibition of EC80 S1P-induced IL8 release incubated for 16 to 24 hrs in absence of HSA by ELISA; format: functional, cell-based
Method in brief: (§1)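 HFL-1 lung fibroblasts seeded in 96- or 384-well plates, then medium replaced by starvation medium with 1% heat-inactivated FBS, ±1.95% HSA (2% HSA condition), 16–24 h. 10-point 1/3 dilutions, 30 μM top final, 1 h, then S1P at EC80 (without HSA: 1 μM 96-well or 0.5 μM 384-well; with HSA: 5 or 2 μM).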

[7] = molecular target: T1, Sphingosine 1-phosphate receptor 2; assay: Antagonist activity at recombinant human S1P2 receptor in HFL1 cells assessed as inhibition of EC80 S1P-induced IL8 release measured as unbound concentration incubated for 16 to 24 hrs in presence of 2% HSA by ELISA; format: functional, cell-based; conditions: filed as antagonist, time 16-24 hrs
Method in brief: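 IL8 IC50 from the 2% HSA condition converted to free IC50 = IC50 × fu,medium, where fu,medium is estimated from human plasma protein binding fraction unbound and the serum percentage used in the assay.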

[8] = molecular target: T1, Sphingosine 1-phosphate receptor 2; assay: Antagonist activity at recombinant human S1P2 receptor in HFL1 cells assessed as inhibition of EC80 S1P-induced IL8 release incubated for 16 to 24 hrs in presence of 2% HSA by ELISA; format: functional, cell-based; method in brief: as §1
[9] = molecular target: T1, Sphingosine 1-phosphate receptor 2; assay: Displacement of radio labeled-SIP from human recombinant S1P2 receptor expressed in CHO cell membranes […] by radioligand based competition binding assay; parameters: species or system Membrane

Row | SMILES | IC50 [1] | EC50 [2] | IC50 [3] | CL free [4] | CL free [5] | IC50 [6] | fIC50 [7] | IC50 [8] | IC50 [9] | IC50 ([3]; cho)
1 | Cc1cc(NNC(=O)Nc2cc(Cl)nc(Cl)c2)nc(C(=O)N(C)C2CC2)c1 | > 20 µM | > 23 µM |  |  |  |  |  |  |  | 
2 | CCOc1nc(C)cc(NC(=O)NCc2cc(C)c(-c3cn(C)nc3C(F)(F)F)nn2)c1Cl | 8.7 µM |  | 26 µM | 250 mL/min/kg | < 25 mL/min/kg | 26 nM | 0.55 nM | 0.049 µM |  | 
3 | Cc1cc(CNC(=O)Nc2cc(OCCN(C)C)nc(C(F)(F)F)c2)nnc1-c1cn(C)nc1C(F)(F)F | 2140 µM |  | > 10000 µM | < 90 mL/min/kg | 23.3 mL/min/kg | > 10000 nM |  |  |  | 
4 | CCOc1nc(C)cc(NC(=O)NCc2cc(C)c(-c3cn(C)nc3C(F)(F)F)nn2)c1C#N | > 20 µM |  | > 20000 µM | 2270 mL/min/kg |  | > 20000 nM |  | > 30 µM |  | 
5 | CCOc1nc(Cl)cc(NC(=O)NCc2cc(C)c(-c3cn(C)nc3C(F)(F)F)nn2)c1C | 8.8 µM |  | 15 µM | < 533 mL/min/kg | < 127 mL/min/kg | 15 nM | 0.16 nM | 0.032 µM |  | 
6 | Cc1cc(CO)nc(NNC(=O)Nc2cc(Cl)nc(Cl)c2)c1 | > 6.6 µM | > 23 µM | 31 µM |  |  |  |  |  |  | 
7 | Cc1cc(NNC(=O)Nc2cc(Cl)nc(Cl)c2)nc(-c2cnn(C)c2)c1 | > 2.1 µM | > 23 µM | 3.1 µM |  |  |  |  |  |  | 
8 | Cc1cc(NNC(=O)Nc2cc(Cl)nc(Cl)c2)ncc1C#N | 6 µM | > 23 µM | 7 µM |  |  |  |  |  |  | 
9 | Cc1cc(CNC(=O)c2cc(Cl)nc(Cl)c2)ncc1-c1cn(C)nc1C | > 19 µM |  | > 100 µM | 85 mL/min/kg |  | > 100 nM |  |  |  | 
10 | Cc1cc(CNC(=O)Nc2cc(OCCO)nc(C(F)(F)F)c2)nnc1-c1cn(C)nc1C(F)(F)F | 348 µM |  | 704 µM | 102 mL/min/kg | < 23.3 mL/min/kg | 704 nM | 87 nM | 0.81 µM |  | 
11 | Cc1cc(NNC(=O)Nc2cc(Cl)nc(Cl)c2)nc(C(=O)NC2CC2)c1 | 4.5 µM | > 23 µM |  |  |  |  |  |  |  | 
12 | Cc1cc(CNC(=O)Nc2cc(OCC(O)CO)nc(C(F)(F)F)c2)nnc1-c1cn(C)nc1C(F)(F)F (stereo unspecified) | > 6.61 µM |  | > 11000 µM | < 76.7 mL/min/kg | 31.7 mL/min/kg | > 11000 nM |  | > 10 µM |  | 
13 | CCOc1cc(NC(=O)NCc2cc(C)c(-c3cn(C)nc3C(F)(F)F)nn2)cc(C)n1 | 54 µM |  | 242 µM | < 58.3 mL/min/kg | < 15 mL/min/kg | 242 nM | 15 nM | 0.194 µM |  | 
14 | CCOc1nc(C#N)cc(NC(=O)NCc2cc(C)c(-c3cn(C)nc3C(F)(F)F)nn2)c1C | 7.1 µM |  | 24 µM | < 163 mL/min/kg | < 35 mL/min/kg | 24 nM | 0.19 nM | 0.017 µM |  | 
15 | Cc1cc(CNC(=O)Nc2cc(C(F)(F)F)nc(OCCO)c2C)nnc1-c1cn(C)nc1C(F)(F)F | 84 µM |  | 169 µM | 91.7 mL/min/kg |  | 160 nM | 5.4 nM | 0.256 µM |  | 
16 | Cc1cc(C#N)nc(NNC(=O)Nc2cc(Cl)nc(Cl)c2)c1 | > 6.6 µM | > 23 µM |  |  |  |  |  |  |  | 
17 | Cc1cc(NNC(=O)Nc2cc(Cl)nc(Cl)c2)ncc1-c1cn(C)nc1C | > 1.4 µM | > 23 µM | 0.8 µM |  |  |  |  |  | 0.19 µM | 
18 | Cc1cc(NNC(=O)Nc2cc(Cl)nc(Cl)c2)ncc1-c1ccn(C)n1 | 4 µM | > 23 µM | 9.3 µM |  |  |  |  |  |  | 
19 | Cc1cc(NNC(=O)Nc2cc(Cl)nc(Cl)c2)nc(C(=O)N(C)C)c1 | > 19 µM | > 23 µM |  |  |  |  |  |  |  | 
20 | Cc1cc(CNC(=O)Cc2ccc(Cl)c(Cl)c2)ncc1-c1cn(C)nc1C | > 19 µM |  |  | 3770 mL/min/kg |  |  |  |  |  | Not Active
21 | CCOc1cc(NC(=O)NCc2cc(C)c(-c3cn(C)nc3C(F)(F)F)nn2)cc(C#N)n1 | 11 µM |  | 35 µM | < 105 mL/min/kg | < 28.3 mL/min/kg | 35 nM | 3 nM | 0.067 µM |  | 
22 | Cc1cc(CNC(=O)Nc2cc(Cl)nc(OCC(F)F)c2)nnc1-c1cn(C)nc1C(F)(F)F | 7.2 µM |  | 36 µM | < 167 mL/min/kg | < 50 mL/min/kg | 36 nM | 1.3 nM | 0.071 µM |  | 
23 | COCCOc1cc(NC(=O)NCc2cc(C)c(-c3cn(C)nc3C(F)(F)F)nn2)cc(Cl)n1 | 412 µM |  | 640 µM | 317 mL/min/kg | < 23.3 mL/min/kg | 640 nM |  | 3.22 µM |  | 

Further lines, results first:

Row | IC50 [1] | EC50 [2] | IC50 [3] | CL free [4] | CL free [5] | IC50 [6] | fIC50 [7] | IC50 [8] | IC50 [9] | IC50 ([3]; cho) | SMILES
24 | 0.012 µM |  | 55 µM | 867 mL/min/kg | 267 mL/min/kg | 55 nM |  |  |  |  | CCOc1cc(NC(=O)NCc2cc(C)c(Nc3cn(C)nc3C)cn2)cc(C(F)(F)F)n1
25 | 0.76 µM | > 23 µM | 2.1 µM |  |  |  |  |  | 0.3 µM |  | CCOC(=O)c1cc(C)cc(NNC(=O)Nc2cc(Cl)nc(Cl)c2)n1
26 | 0.11 µM |  | 0.61 µM | > 783 mL/min/kg |  | 0.61 nM |  |  |  |  | Cc1cc(CNC(=O)c2cc3c(Cl)cc(Cl)cc3[nH]2)ncc1-c1cn(C)nc1C
27 | 0.016 µM |  | 105 µM | 500 mL/min/kg | 125 mL/min/kg | 105 nM |  |  |  |  | CCOc1cc(NC(=O)NCc2cc(C)c(N3CC(C)OC(C)C3)cn2)cc(Cl)n1 (stereo unspecified)
28 | 1.3 µM | > 23 µM | 6.2 µM |  |  |  |  |  |  |  | Cc1cc(NNC(=O)Nc2cc(Cl)nc(Cl)c2)nc(-c2ccc(F)cc2)c1
29 | 0.3 µM |  | 0.77 µM | 200 mL/min/kg |  | 0.77 nM |  |  |  |  | Cc1cc(CNC(=O)Nc2cc(Cl)nc(Cl)c2)ncc1-c1cn(C)nc1C
30 | 3.6 µM | > 23 µM | 5.3 µM |  |  |  |  |  |  |  | Cc1cc(NNC(=O)Nc2cc(Cl)nc(Cl)c2)ncc1N(C)C
31 | 0.009 µM |  | 0.43 µM | 2580 mL/min/kg |  | 0.43 nM |  |  |  |  | Cc1cc(CNc2nc3cc(Cl)c(Cl)cc3[nH]2)ncc1-c1cn(C)nc1C
32 | 0.033 µM |  | 2.25 µM | 1370 mL/min/kg |  | 2.25 nM |  |  |  |  | CCOc1nc(Cl)cc2nc(NCc3cc(C)c(-c4cn(C)nc4C)cn3)[nH]c12
33 | 0.04 µM | 4.7 µM | 0.32 µM | 700 mL/min/kg |  | 0.032 nM |  |  |  |  | CCOc1cc(NC(=O)NCc2cc(C)c(-c3cn(C)nc3C)cn2)cc(Cl)n1
34 | 0.89 µM |  | 1.3 µM | 633 mL/min/kg |  | 1.3 nM |  |  |  |  | Cc1cc(CNC(=O)c2cc3c(Cl)nc(Cl)cc3[nH]2)ncc1-c1cn(C)nc1C
35 | 2.6 µM | > 23 µM | 3.4 µM |  |  |  |  |  | 1.2 µM |  | Cc1cc(NNC(=O)Nc2cc(Cl)nc(Cl)c2)ncc1-c1cnn(C)c1
36 | 0.16 µM |  | 0.3 µM | 2650 mL/min/kg |  | 0.3 nM |  |  |  |  | Cc1cc(CNC(=O)Nc2cc(Cl)cc(Cl)c2)ncc1-c1cn(C)nc1C
